# Data from ChEMBL document CHEMBL3870334, “Synthesis, anticancer, and docking studies of salicyl-hydrazone analogues: A novel series of small potent tropomyosin receptor kinase A inhibitors” (Bioorg Med Chem, 2017).
# Experiments:
# [1] = target: T1, High affinity nerve growth factor receptor (Homo sapiens, UniProt P04629); assay: Inhibition of TrkA (unknown origin)
# How it was run: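 Purified TrkA, biotinylated substrate peptide and inhibitor were preincubated 15 min at 25°C, then 100 µM ATP was added. After 30 min, Eu-cryptate anti-phosphotyrosine antibody (1 µM) and streptavidin-XL665 (125 nM) were added for 1 h. HTRF read at 320 nm excitation, 620/665 nm emission ratio. IC50 from % inhibition across 12 serial dilutions (0.03~10000 nM).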
# Target sequence in this assay (P04629 whole entry): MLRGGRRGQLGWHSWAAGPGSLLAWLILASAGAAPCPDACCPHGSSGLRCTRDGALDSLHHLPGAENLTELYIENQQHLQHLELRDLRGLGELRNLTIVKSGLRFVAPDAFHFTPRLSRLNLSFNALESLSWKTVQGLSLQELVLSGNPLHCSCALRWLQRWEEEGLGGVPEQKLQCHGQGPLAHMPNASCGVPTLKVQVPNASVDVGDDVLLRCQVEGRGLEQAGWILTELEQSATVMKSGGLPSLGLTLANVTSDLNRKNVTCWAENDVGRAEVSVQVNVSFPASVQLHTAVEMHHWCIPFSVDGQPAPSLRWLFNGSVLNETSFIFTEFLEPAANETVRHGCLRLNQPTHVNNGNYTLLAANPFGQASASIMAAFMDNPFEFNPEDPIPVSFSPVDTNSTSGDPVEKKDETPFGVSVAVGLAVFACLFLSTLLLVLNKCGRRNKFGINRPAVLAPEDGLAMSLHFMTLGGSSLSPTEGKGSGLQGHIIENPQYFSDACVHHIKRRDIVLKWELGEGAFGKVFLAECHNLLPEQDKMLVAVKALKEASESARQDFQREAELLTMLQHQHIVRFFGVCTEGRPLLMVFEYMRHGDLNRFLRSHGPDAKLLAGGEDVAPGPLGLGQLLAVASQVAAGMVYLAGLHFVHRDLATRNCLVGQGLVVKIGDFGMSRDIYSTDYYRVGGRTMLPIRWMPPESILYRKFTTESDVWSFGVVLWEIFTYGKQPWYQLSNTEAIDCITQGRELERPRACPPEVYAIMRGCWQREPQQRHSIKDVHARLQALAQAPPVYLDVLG
# [2] = Cytotoxicity against human A549 cells assessed as reduction in cell proliferation measured after 48 hrs by SRB assay; format: functional, cell-based; details: A549, 48 h
# How it was run: (§1)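 SRB assay of net cell proliferation after continuous 48 h exposure to test compound. Inhibition is expressed as a percentage of non-treated controls. Samples were run in triplicate, and the mean IC50 (concentration giving 50% inhibition of proliferation) was calculated. Doxorubicin served as positive control.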
# [3] = Cytotoxicity against human SKOV3 cells assessed as reduction in cell proliferation measured after 48 hrs by SRB assay; format: functional, cell-based; details: SK-OV-3, 48 h; how it was run: as §1
# [4] = Cytotoxicity against human SK-MEL-2 cells assessed as reduction in cell proliferation measured after 48 hrs by SRB assay; format: functional, cell-based; details: SK-MEL-2, 48 h; how it was run: as §1
# [5] = Cytotoxicity against human HCT15 cells assessed as reduction in cell proliferation measured after 48 hrs by SRB assay; format: functional, cell-based; details: HCT-15, 48 h; how it was run: as §1
# [6] = Cytotoxicity against human MIAPaCa2 cells assessed as reduction in cell proliferation measured after 48 hrs by SRB assay; format: functional, cell-based; details: MIA PaCa-2, 48 h; how it was run: as §1
# [7] = target: T1, High affinity nerve growth factor receptor; assay: Inhibition of human N- terminal GST-tagged TrkA cytoplasmic domain (436 to 790 residues) expressed in baculovirus infected sf21 cells at 1 uM using biotinylated peptide substrate incubated for 15 mins followed by addition of ATP measured after 30 mins by TR-FRET assay relative to control
# Target sequence in this assay (P04629 33-796 limits assumed): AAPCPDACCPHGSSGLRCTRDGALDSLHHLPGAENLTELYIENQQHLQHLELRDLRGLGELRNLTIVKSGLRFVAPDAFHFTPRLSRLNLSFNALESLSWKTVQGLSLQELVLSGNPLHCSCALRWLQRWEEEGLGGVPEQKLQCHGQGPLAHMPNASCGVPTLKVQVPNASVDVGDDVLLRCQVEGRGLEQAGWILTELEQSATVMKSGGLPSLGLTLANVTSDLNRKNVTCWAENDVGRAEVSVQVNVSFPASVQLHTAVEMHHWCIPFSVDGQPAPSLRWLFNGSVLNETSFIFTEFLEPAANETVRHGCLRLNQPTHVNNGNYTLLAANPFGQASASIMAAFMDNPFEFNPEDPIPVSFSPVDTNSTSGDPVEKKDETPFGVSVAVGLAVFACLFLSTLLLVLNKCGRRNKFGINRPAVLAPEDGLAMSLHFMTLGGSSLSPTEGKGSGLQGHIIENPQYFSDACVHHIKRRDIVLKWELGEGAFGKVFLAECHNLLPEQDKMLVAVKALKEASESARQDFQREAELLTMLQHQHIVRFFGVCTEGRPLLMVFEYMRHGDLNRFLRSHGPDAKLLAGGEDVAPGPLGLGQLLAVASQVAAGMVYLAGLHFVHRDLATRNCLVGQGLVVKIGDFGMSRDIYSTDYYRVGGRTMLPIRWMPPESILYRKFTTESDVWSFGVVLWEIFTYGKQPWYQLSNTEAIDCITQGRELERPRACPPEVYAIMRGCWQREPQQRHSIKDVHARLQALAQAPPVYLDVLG
# [8] = target: T1, High affinity nerve growth factor receptor; assay: Inhibition of human N- terminal GST-tagged TrkA cytoplasmic domain (436 to 790 residues) expressed in baculovirus infected sf21 cells using biotinylated peptide substrate incubated for 15 mins followed by addition of ATP measured after 30 mins by TR-FRET assay
# Target sequence in this assay (P04629 whole entry): as the sequence (P04629 whole entry) above
# [9] = target: T1, High affinity nerve growth factor receptor; assay: Inhibition of TrkA (unknown origin) by ELISA
# Target sequence in this assay (P04629 whole entry): as above
# [10] = target: T1, High affinity nerve growth factor receptor; assay: Inhibition of human TrkA expressed in human U2OS cells assessed as inhibition of NGF-induced response measured after 1 hr by beta-galactosidase assay; format: cell-based
# Target sequence in this assay (P04629 whole entry): as above
Compound,IC50 [1],IC50 [2],IC50 [3],IC50 [4],IC50 [5],IC50 [6],inhibition [7],IC50 [8],IC50 [9],IC50 [10]
COc1ccccc1/C=C/C(=O)Nc1nc(N)n(-c2ccccc2)n1,0.027 µM,,,,,,,,,
O=C(N/N=C/c1ccc(O)c(O)c1)c1ccccc1O,,3.15 µM,9.14 µM,8.86 µM,10 µM,4.74 µM,92.9%,2.54 µM,,
O=C(N/N=C/c1ccc([N+](=O)[O-])cc1)c1ccccc1O,,8.72 µM,8.8 µM,9.34 µM,22.7 µM,6.73 µM,,,,
CC1(C)C[C@H](c2cc(F)ccc2F)N(c2ccn3ncc(NC(=O)c4cnccn4)c3n2)C1,,,,,,,,,0.002 µM,
COc1cccc2c1C(=O)c1c(O)c3c(c(O)c1C2=O)C[C@@](O)(C(=O)CO)C[C@@H]3O[C@H]1C[C@H](N)[C@H](O)[C@H](C)O1 [DOXORUBICIN],,0.021 µM,0.074 µM,0.001 µM,0.872 µM,0.049 µM,,,,
CCc1ncc(C(=O)C2CC([C@@H](C)CO)c3ncncc32)cc1NC(=O)Cc1ccc(C(F)(F)F)cc1 (some centres not stated),,,,,,,,,,0.013 µM
O=C(N/N=C/c1ccc(O)cc1)c1ccccc1O,,2.86 µM,9.1 µM,5.46 µM,8.6 µM,1.18 µM,20.6%,,,
Cn1cc(/C=C2\C(=O)Nc3cccnc32)c2ccccc21,,,,,,,> 99%,,,
COc1ccc(/C=N/NC(=O)c2ccccc2O)cc1,,12.9 µM,14.4 µM,15.2 µM,28.1 µM,8.64 µM,,,,
O=C(N/N=C/c1ccc(O)cc1O)c1ccccc1O,,2.46 µM,0.87 µM,1.43 µM,0.89 µM,0.48 µM,92.4%,0.232 µM,,
O=C(N/N=C/c1ccc(O)c(O)c1O)c1ccccc1O,,7.16 µM,1.96 µM,1.84 µM,3.71 µM,2.21 µM,90.9%,0.38 µM,,
Oc1ccc(Nc2nc(-c3ccccc3O)nc3ccccc23)cc1,0.303 µM,,,,,,,,,
Nc1ccc(Cc2cccc(NC(=O)N3CCN(c4ccccc4)C3=O)c2)cn1,0.02 µM,,,,,,,,,
O=C(N/N=C/c1ccccc1[N+](=O)[O-])c1ccccc1O,,23.2 µM,19.6 µM,19.4 µM,34.6 µM,14 µM,,,,
COc1ncc(C(=O)C2CC(C(C)C)c3ncncc32)cc1NC(=O)Nc1cc(Cl)cc(Cl)c1 (configuration not stated),,,,,,,,,,0.048 µM
Cc1ccc(/C=N/NC(=O)c2ccccc2O)cc1,,6.74 µM,9.81 µM,13.1 µM,26.9 µM,4.45 µM,3.7%,,,
O=C(N/N=C/c1ccc(Cl)cc1)c1ccccc1O,,22.2 µM,9.83 µM,14.3 µM,20.9 µM,7.19 µM,6.92%,,,
COc1ccc(/C=N/NC(=O)c2ccccc2O)c(OC)c1,,31.3 µM,14.5 µM,19.6 µM,25.7 µM,11.3 µM,7.61%,,,
CN(C)c1ccc(/C=N/NC(=O)c2ccccc2O)cc1,,21.5 µM,18.5 µM,19.3 µM,38.4 µM,20.7 µM,,,,
O=C(N/N=C/c1ccccc1)c1ccccc1O,,2.78 µM,5.94 µM,9.77 µM,21.3 µM,2.46 µM,,,,
